Measured values as given in ChEMBL document CHEMBL1132465, “Design and synthesis of thrombin inhibitors: analogues of MD-805 with reduced stereogenicity and improved potency” (J Med Chem, 1999).
Values joined by “and” are separate entries in the source; they are usually repeats but may differ in a detail not shown here. Identical values can stand only once.

Legend:
[1] = target: Prothrombin (Bos taurus, UniProt P00735); test: Inhibitory activity against bovine thrombin
[2] = test system: Rattus norvegicus; test: Percentage inhibition on venous stasis thrombosis in the rat at 0.1 dose (mg/kg); format: functional
Outline: (§1)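 Rat acute venous stasis. The vessel was excised after 10 min and the thrombus weighed. Compound was dosed iv 2 min or sc 1 h before stasis. Result is % inhibition of mean control thrombus weight relative to placebo, mean ± SEM, n = 5.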

[3] = test system: Rattus norvegicus; test: Percentage inhibition on the f fibrinogen accumulation in the rat model of Arterial thrombosis at 2.0 dose (mg/kg); format: functional
Outline: (§2)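 Rat dorsal aorta injury model. Rats received 111In-labelled platelets 24 h and 125I-fibrinogen 10 min before injury. The aorta was clamped with modified forceps for 1 min, then blood flowed 45 min. The vessel was excised, washed in 5% citrate and gamma-counted, and counts were converted to mg blood equivalents. Dosing was iv 1 min or sc 1 h before clamping. Result is % inhibition versus placebo accumulation, mean ± SEM, n = 5.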

[4] = test system: Rattus norvegicus; test: Percentage inhibition on the platelet accumulation in the rat model of Arterial thrombosis at 2.0 dose (mg/kg); format: functional; outline: as §2
[5] = test system: Rattus norvegicus; test: Percentage inhibition on the platelet accumulation in the rat model of Arterial thrombosis at 30.0 dose (mg/kg); format: functional; outline: as §2
[6] = TThe compound was evaluated for the APTT value expressed as multiplies of control and was measured at the termination of the experiment (45 min later) in the rat model of arterial thrombosis at 1.0 dose (mg/kg); format: functional
Outline: (§3)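 Rat arterial thrombosis model with sc dosing 1 h before clamping the dorsal aorta. Blood was taken via carotid cannula into one-tenth volume 3.8% trisodium citrate just before clamping and at termination, 45 min later. APTT was measured on plasma and expressed as a multiple of control, mean ± SEM, n = 5.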

[7] = target: Chymotrypsinogen A (Bos taurus, UniProt P00766); test: The compound was evaluated for the inhibitory activity against bovine Chymotrypsinogen
Outline: (§4)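 Chromogenic assay run as for thrombin, with S-2222 (trypsin) or S-2586 (chymotrypsin) as substrate. Enzymes were bovine. Buffer was 0.05 M TRIS-HCl, pH 8.4. Compound stocks were in DMSO (final below 0.5%). Rate was read at 405 nm over 30 s. Ki came from double-reciprocal plots across a range of substrate concentrations.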

[8] = test system: Rattus norvegicus; test: Percentage inhibition on the f fibrinogen accumulation in the rat model of Arterial thrombosis at 30.0 dose (mg/kg); format: functional; outline: as §2
[9] = target: T1, Trypsin II (Bos taurus, UniProt Q29463); test: The compound was evaluated for the inhibitory activity against bovine trypsin; outline: as §4
T1 sequence (Q29463 whole entry): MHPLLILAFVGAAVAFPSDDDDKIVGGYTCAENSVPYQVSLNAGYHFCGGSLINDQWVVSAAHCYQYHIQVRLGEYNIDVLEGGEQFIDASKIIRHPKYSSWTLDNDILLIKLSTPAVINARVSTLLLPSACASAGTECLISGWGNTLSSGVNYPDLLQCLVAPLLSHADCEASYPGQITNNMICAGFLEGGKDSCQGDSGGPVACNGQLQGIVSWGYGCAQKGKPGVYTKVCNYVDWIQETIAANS

[10] = test system: Rattus norvegicus; test: Percentage inhibition on the f fibrinogen accumulation in the rat model of Arterial thrombosis at 3.0 dose (mg/kg); format: functional; outline: as §2
[11] = The compound was evaluated for the APTT value expressed as multiplies of control and was measured at the termination of the experiment (45 min later) in the rat model of arterial thrombosis at 3.0 dose (mg/kg); format: functional; outline: as §3
[12] = test system: Rattus norvegicus; test: Percentage inhibition on the platelet accumulation in the rat model of Arterial thrombosis at 3.0 dose (mg/kg); format: functional; outline: as §2
[13] = target: Plasminogen (Homo sapiens, UniProt P00747); test: The compound was evaluated for the inhibitory activity against human plasmin
Outline: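 Human plasmin, S-2251 chromogenic substrate, 0.05 M TRIS-HCl pH 8.4. Run like the thrombin assay: DMSO stock (final below 0.5%), initial rate at 405 nm over 30 s, substrate varied across a range. Ki was calculated from Lineweaver-Burk intercepts of control and inhibited curves.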

[14] = test system: Rattus norvegicus; test: Percentage inhibition on venous stasis thrombosis in the rat at 6.0 dose (mg/kg); format: functional; outline: as §1
[15] = test system: Rattus norvegicus; test: Percentage inhibition on venous stasis thrombosis in the rat at 1.0 dose (mg/kg); format: functional; outline: as §1
[16] = TThe compound was evaluated for the APTT value expressed as multiplies of control and was measured at the termination of the experiment (45 min later) in the rat model of arterial thrombosis at 10.0d ose (mg/kg); format: functional; outline: as §3
[17] = The compound was evaluated for the APTT value expressed as multiplies of control and was measured at the termination of the experiment (45 min later) in the rat model of arterial thrombosis at 2.0 dose (mg/kg); format: functional; outline: as §3
[18] = test system: Rattus norvegicus; test: Percentage inhibition on the platelet accumulation in the rat model of Arterial thrombosis at 10.0 dose (mg/kg); format: functional; outline: as §2
[19] = The compound was evaluated for the dose to double the control plasma APTT value in the human plasma; format: functional
Outline: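 Human blood was anticoagulated with one-tenth volume 3.8% trisodium citrate and centrifuged at 1300g for 20 min to give platelet-poor plasma. Plasma was spiked with compound at 0 to about 150 μM. It was activated 5 min at 37 °C with bovine cephalin (ellagic acid) reagent, and clotting was started with 20 mM CaCl2. Clot time was read on a coagulometer. Concentration doubling APTT was read from a concentration–APTT plot.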

[20] = test system: Rattus norvegicus; test: Percentage inhibition on the f fibrinogen accumulation in the rat model of Arterial thrombosis at 1.0 dose (mg/kg); format: functional; outline: as §2
[21] = test system: Rattus norvegicus; test: Percentage inhibition on venous stasis thrombosis in the rat at 2.0 dose (mg/kg); format: functional; outline: as §1
[22] = test system: Rattus norvegicus; test: Percentage inhibition on the f fibrinogen accumulation in the rat model of Arterial thrombosis at 10.0 dose (mg/kg); format: functional; outline: as §2
[23] = test system: Rattus norvegicus; test: Percentage inhibition on venous stasis thrombosis in the rat at 3.0 dose (mg/kg); format: functional; outline: as §1
[24] = test system: Rattus norvegicus; test: Percentage inhibition on venous stasis thrombosis in the rat at 0.05 dose (mg/kg); format: functional; outline: as §1
[25] = test system: Rattus norvegicus; test: Percentage inhibition on the platelet accumulation in the rat model of Arterial thrombosis at 0.3 dose (mg/kg); format: functional; outline: as §2
[26] = The compound was evaluated for the APTT value expressed as multiplies of control and was measured at the termination of the experiment (45 min later) in the rat model of arterial thrombosis at 30.0 dose (mg/kg); format: functional; outline: as §3

Sequence of Plasminogen (P00747 97-580 limits assumed): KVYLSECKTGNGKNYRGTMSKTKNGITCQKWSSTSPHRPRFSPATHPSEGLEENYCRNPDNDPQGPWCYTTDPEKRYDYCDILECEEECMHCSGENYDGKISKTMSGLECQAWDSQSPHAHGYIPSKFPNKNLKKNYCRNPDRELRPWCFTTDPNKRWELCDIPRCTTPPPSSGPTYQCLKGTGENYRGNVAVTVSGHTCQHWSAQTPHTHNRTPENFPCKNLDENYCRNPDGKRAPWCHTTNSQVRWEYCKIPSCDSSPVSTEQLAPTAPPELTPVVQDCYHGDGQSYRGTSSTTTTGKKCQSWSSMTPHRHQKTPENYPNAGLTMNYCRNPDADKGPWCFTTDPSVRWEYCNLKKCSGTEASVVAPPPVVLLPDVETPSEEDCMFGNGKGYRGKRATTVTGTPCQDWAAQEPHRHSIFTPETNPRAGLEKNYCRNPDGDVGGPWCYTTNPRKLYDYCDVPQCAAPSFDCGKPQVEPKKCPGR
Sequence of Plasminogen (P00747 581-810 limits assumed): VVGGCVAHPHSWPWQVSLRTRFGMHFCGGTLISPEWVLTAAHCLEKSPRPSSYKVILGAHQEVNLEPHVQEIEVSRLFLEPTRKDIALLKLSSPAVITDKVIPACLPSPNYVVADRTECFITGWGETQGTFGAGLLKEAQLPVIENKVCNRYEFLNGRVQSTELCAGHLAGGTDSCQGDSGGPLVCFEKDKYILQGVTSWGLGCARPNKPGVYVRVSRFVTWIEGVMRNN

## CC1CNc2c(cccc2S(=O)(=O)NC(CCCN=C(N)N)C(=O)N2CCCC2)C1 (stereo not drawn)
[1]
  Ki: 795 nM

## CC1CNc2c(cccc2S(=O)(=O)NC(CCCN=C(N)N)C(=O)N2CCC(CCO)CC2)C1 (stereo not drawn)
[1]
  Ki: 52 nM

## CC1CNc2c(cccc2S(=O)(=O)NC(CCCN=C(N)N)C(=O)N2CCCCC2CO)C1 (stereo not drawn)
[1]
  Ki: 64 nM

## CC1CNc2c(cccc2S(=O)(=O)NC(CCCNC(=N)N)C(=O)N2CCc3ccccc3C2)C1 (stereo not drawn)
[1]
  Ki: 23 nM

## CC1CNc2c(cccc2S(=O)(=O)NC(CCCNC(=N)N)C(=O)N2CCC[C@@H](CCO)C2)C1 (stereo partly drawn)
[1]
  Ki: 1350 nM

## CC(C)(c1ccccc1)c1cccc(S(=O)(=O)NC(CCCN=C(N)N)C(=O)N2CCC[C@H]2CO)c1 (stereo partly drawn)
[1]
  Ki: 2900 nM

## CC1CNc2c(cccc2S(=O)(=O)NC(CCCN=C(N)N)C(=O)N2CCCC[C@H]2CO)C1 (stereo partly drawn)
[1]
  Ki: 23 nM

## CC1(C)CNc2c(cccc2S(=O)(=O)NC(CCCN=C(N)N)C(=O)N2CCC(CCO)CC2)C1 (stereo not drawn)
[2]
  Inhibition: 45.1%
[3]
  Inhibition: 3.5%
[4]
  Inhibition: 38.5%
[5]
  Inhibition: 69.8%
[6]
  APTT: 1
[7]
  Ki: > 83000 nM
[8]
  Inhibition: 49.9%
[9]
  Ki: 7100 nM
[10]
  Inhibition: 28.8%
[11]
  APTT: 1.5 and 1.3
[12]
  Inhibition: 94.4% and 82% and 61.2%
[13]
  Ki: 210000 nM
[14]
  Inhibition: 95.2%
[15]
  Inhibition: 100% and 50%
[16]
  APTT: 1.7
[17]
  APTT: 1.5 and 1
[18]
  Inhibition: 68.3%
[19]
  IC200: 1.9 µM
[20]
  Inhibition: 24.2%
[21]
  Inhibition: 79.8%
[22]
  Inhibition: 45.5%
[23]
  Inhibition: 71.7%
[24]
  Inhibition: 2.3%
[25]
  Inhibition: 58% and 36.4%
[26]
  APTT: 2.5

## CC1CNc2c(cccc2S(=O)(=O)NC(CCCN=C(N)N)C(=O)N2CCC(CCOC(=O)CC(=O)O)CC2)C1 (stereo not drawn)
[1]
  Ki: 360 nM

## CC1CNc2c(cccc2S(=O)(=O)NC(CCCN=C(N)N)C(=O)N2CCC(CCOCCCC(=O)O)CC2)C1 (stereo not drawn)
[1]
  Ki: 980 nM

## CC1CNc2c(cccc2S(=O)(=O)NC(CCCNC(=N)N)C(=O)N2Cc3ccccc3CC2CO)C1 (stereo not drawn)
[1]
  Ki: 890 nM

## CC1CNc2c(cccc2S(=O)(=O)NC(CCCNC(=N)N)C(=O)N2CCC(CCOC(=O)CCCC(=O)O)CC2)C1 (stereo not drawn)
[1]
  Ki: 170 nM

## CC1CNc2c(cccc2S(=O)(=O)NC(CCCN=C(N)N)C(=O)N2CCC(CC(=O)O)CC2)C1 (stereo not drawn)
[1]
  Ki: 2600 nM

## CC1CNc2c(cccc2S(=O)(=O)NC(CCCN=C(N)N)C(=O)N2CCC(CCCCCCC(=O)O)CC2)C1 (stereo not drawn)
[1]
  Ki: 1980 nM

## CC1CNc2c(cccc2S(=O)(=O)NC(CCCN=C(N)N)C(=O)N2CCC(CCNC(=O)CCC(=O)O)CC2)C1 (stereo not drawn)
[1]
  Ki: 650 nM

## CC1CNc2c(cccc2S(=O)(=O)NC(CCCN=C(N)N)C(=O)N2CCC[C@H]2CO)C1 (stereo partly drawn)
[1]
  Ki: 80 nM

## CC1CNc2c(cccc2S(=O)(=O)NC(CCCN=C(N)N)C(=O)N2CCC(O)CC2)C1 (stereo not drawn)
[1]
  Ki: 5180 nM

## CC1CNc2c(cccc2S(=O)(=O)NC(CCCNC(=N)N)C(=O)N2CCC(CCCO)CC2)C1 (stereo not drawn)
[1]
  Ki: 185 nM

## N=C(N)NCCCC(NS(=O)(=O)c1cccc2c1NCCC2)C(=O)N1CCC(CCO)CC1 (stereo not drawn)
[1]
  Ki: 490 nM
